Source: ChEMBL document CHEMBL3352430, “4-Aminopyridyl-based CYP51 inhibitors as anti-Trypanosoma cruzi drug leads with improved pharmacokinetic profile and in vivo potency” (J Med Chem, 2014)

Tests used:
[1] = AUClast in mouse at 50 mg/kg, po in 20% Kolliphor; assay type: ADME, organism-based; parameters: time 0 - last, dose 50 mg/kg, route oral; settings: plasma
Summary of the method: (§1)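 Female Swiss Webster mice, 8 weeks old, given one oral gavage dose of 50 mg/kg as a 10 mg/mL preparation in the named vehicle (20% HPβCD suspension or 20% Kolliphor). Plasma sampled at about 0.25, 0.5, 1, 2, 4, 6, 8, 12 and 24 h, n = 3 per time point. Protein precipitated with 5 volumes acetonitrile, filtered, then LC-MS/MS. Values are averages of three mice.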

[2] = Tmax in mouse at 50 mg/kg, po in 20% HP-beta-CD; assay type: ADME, organism-based; parameters: dose 50 mg/kg, route oral; settings: in vivo; summary of the method: as §1
[3] = Half life in mouse at 50 mg/kg, po in 20% Kolliphor; assay type: ADME, organism-based; parameters: dose 50 mg/kg, route oral; settings: in vivo; summary of the method: as §1
Brain [4] = assay: Drug uptake in mouse brain at 50 mg/kg, po in 20% HP-beta-CD measured at 8 hrs post dose; assay type: ADME, organism-based; parameters: dose 50 mg/kg, route oral; settings: in vivo
Summary of the method: (§2)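 Female Swiss Webster mice, 8 weeks old, given a single 50 mg/kg oral gavage dose in 20% HPβCD or 20% Kolliphor. Tissues taken from three mice at 2 and 8 h post dose. Homogenized by probe sonication in PBS (1:4 w/v), protein precipitated with acetonitrile, and compound measured by LC-MS/MS in μM.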

[5] = AUClast in mouse at 50 mg/kg, po in 20% HP-beta-CD; assay type: ADME, organism-based, Plasma; parameters: time 0 - last, dose 50 mg/kg, route oral; settings: plasma; summary of the method: as §1
[6] = Tmax in mouse at 50 mg/kg, po in 20% Kolliphor; assay type: ADME, organism-based; parameters: dose 50 mg/kg, route oral; settings: in vivo; summary of the method: as §1
Intestine [7] = assay: Drug uptake in mouse intestine at 50 mg/kg, po in 20% Kolliphor measured at 8 hrs post dose; assay type: ADME, organism-based; parameters: dose 50 mg/kg, route oral; settings: in vivo; summary of the method: as §2
Trypanosoma cruzi [8] = assay: Antitrypanosomal activity against Trypanosoma cruzi Y luc infected in mouse assessed as inhibition of parasitemia at 50 mg/kg, po bid in 20% Kolliphor administered for 4 consecutive days starting on day 3 of infection measured on day 7 post infection relative to vehicle-treated control; assay type: functional
Summary of the method: (§3)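 Female Swiss Webster mice, 8 weeks old, infected ip with 10^5 T. cruzi Y luc trypomastigotes. Only mice with detectable luminescence on day 3 were treated. Compound given by oral gavage bid for four days, as a suspension in 20% HPβCD or a solution in 20% Kolliphor, five mice per group. Vehicle group and benznidazole 50 mg/kg served as controls. On day 7, mice were injected ip with 150 mg/kg d-luciferin and imaged after 5 min under isoflurane. Percent inhibition calculated against untreated mice; two-tailed paired t test.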

Brain [9] = assay: Drug uptake in mouse brain at 50 mg/kg, po in 20% Kolliphor measured at 8 hrs post dose; assay type: ADME, organism-based; parameters: dose 50 mg/kg, route oral; settings: in vivo; summary of the method: as §2
[10] = Drug uptake in mouse fat at 50 mg/kg, po in 20% Kolliphor measured at 8 hrs post dose; assay type: ADME, organism-based, Adipose tissue; parameters: dose 50 mg/kg, route oral; settings: in vivo; summary of the method: as §2
Hepatocyte = assay: Cytotoxicity against mouse hepatocytes assessed as growth inhibition after 72 hrs by Cell Titer Glo assay
[11] = Cmax in mouse at 50 mg/kg, po in 20% Kolliphor; assay type: ADME, organism-based; parameters: dose 50 mg/kg, route oral; settings: in vivo; summary of the method: as §1
Intestine [12] = assay: Drug uptake in mouse intestine at 50 mg/kg, po in 20% HP-beta-CD measured at 8 hrs post dose; assay type: ADME, organism-based; parameters: dose 50 mg/kg, route oral; settings: in vivo; summary of the method: as §2
Heart [13] = assay: Drug uptake in mouse heart at 50 mg/kg, po in 20% Kolliphor measured at 8 hrs post dose; assay type: ADME, organism-based; parameters: dose 50 mg/kg, route oral; settings: in vivo; summary of the method: as §2
Lung [14] = assay: Drug uptake in mouse lung at 50 mg/kg, po in 20% Kolliphor measured at 8 hrs post dose; assay type: ADME, organism-based; parameters: dose 50 mg/kg, route oral; settings: in vivo; summary of the method: as §2
Brain [15] = assay: Drug uptake in mouse brain at 50 mg/kg, po in 20% Kolliphor measured at 2 hrs post dose; assay type: ADME, organism-based; parameters: dose 50 mg/kg, route oral; settings: in vivo; summary of the method: as §2
Lung [16] = assay: Drug uptake in mouse lung at 50 mg/kg, po in 20% HP-beta-CD measured at 8 hrs post dose; assay type: ADME, organism-based; parameters: dose 50 mg/kg, route oral; settings: in vivo; summary of the method: as §2
Cardiomyocyte = assay: Cytotoxicity against mouse cardiomyocytes assessed as growth inhibition after 72 hrs by Cell Titer Glo assay
C2C12 = assay: Cytotoxicity against mouse C2C12 cells up to 10 uM; assay type: cell-based
Summary of the method: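 Mouse C2C12 myoblasts infected with T. cruzi CA-I/72, then exposed at 24 h postinfection to compound at 10 μM down to 5 pM in 5-fold steps for 72 h at 37 °C. Cells fixed in paraformaldehyde, stained with DAPI and scored by automated imaging. Triplicate wells; uninfected and infected untreated wells as controls.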

[17] = Clearance in mouse at 50 mg/kg, po in 20% Kolliphor; assay type: ADME, organism-based; parameters: dose 50 mg/kg, route oral; settings: in vivo; summary of the method: as §1
Liver [18] = assay: Drug uptake in mouse liver at 50 mg/kg, po in 20% HP-beta-CD measured at 8 hrs post dose; assay type: ADME, organism-based; parameters: dose 50 mg/kg, route oral; settings: in vivo; summary of the method: as §2
[19] = Half life in mouse at 50 mg/kg, po in 20% HP-beta-CD; assay type: ADME, organism-based; parameters: dose 50 mg/kg, route oral; settings: in vivo; summary of the method: as §1
Liver [20] = assay: Drug uptake in mouse liver at 50 mg/kg, po in 20% Kolliphor measured at 8 hrs post dose; assay type: ADME, organism-based; parameters: dose 50 mg/kg, route oral; settings: in vivo; summary of the method: as §2
[21] = Drug uptake in mouse fat at 50 mg/kg, po in 20% HP-beta-CD measured at 8 hrs post dose; assay type: ADME, organism-based, Adipose tissue; parameters: dose 50 mg/kg, route oral; settings: in vivo; summary of the method: as §2
Heart [22] = assay: Drug uptake in mouse heart at 50 mg/kg, po in 20% HP-beta-CD measured at 8 hrs post dose; assay type: ADME, organism-based; parameters: dose 50 mg/kg, route oral; settings: in vivo; summary of the method: as §2
[23] = Drug uptake in mouse skeletal muscle at 50 mg/kg, po in 20% HP-beta-CD measured at 8 hrs post dose; assay type: ADME, organism-based, Muscle tissue; parameters: dose 50 mg/kg, route oral; settings: in vivo; summary of the method: as §2
[24] = Clearance in mouse at 50 mg/kg, po in 20% HP-beta-CD; assay type: ADME, organism-based; parameters: dose 50 mg/kg, route oral; settings: in vivo; summary of the method: as §1
[25] = Cmax in mouse at 50 mg/kg, po in 20% HP-beta-CD; assay type: ADME, organism-based; parameters: dose 50 mg/kg, route oral; settings: in vivo; summary of the method: as §1
[26] = Drug uptake in mouse skeletal muscle at 50 mg/kg, po in 20% Kolliphor measured at 8 hrs post dose; assay type: ADME, organism-based, Muscle tissue; parameters: dose 50 mg/kg, route oral; settings: in vivo; summary of the method: as §2
Cytochrome P450 2D6 = Cytochrome P450 2D6 (Homo sapiens, UniProt P10635); assay: Inhibition of CYP2D6 in human liver microsomes at 1 uM; assay type: ADME
Cytochrome P450 2D6, sequence (P10635 whole entry): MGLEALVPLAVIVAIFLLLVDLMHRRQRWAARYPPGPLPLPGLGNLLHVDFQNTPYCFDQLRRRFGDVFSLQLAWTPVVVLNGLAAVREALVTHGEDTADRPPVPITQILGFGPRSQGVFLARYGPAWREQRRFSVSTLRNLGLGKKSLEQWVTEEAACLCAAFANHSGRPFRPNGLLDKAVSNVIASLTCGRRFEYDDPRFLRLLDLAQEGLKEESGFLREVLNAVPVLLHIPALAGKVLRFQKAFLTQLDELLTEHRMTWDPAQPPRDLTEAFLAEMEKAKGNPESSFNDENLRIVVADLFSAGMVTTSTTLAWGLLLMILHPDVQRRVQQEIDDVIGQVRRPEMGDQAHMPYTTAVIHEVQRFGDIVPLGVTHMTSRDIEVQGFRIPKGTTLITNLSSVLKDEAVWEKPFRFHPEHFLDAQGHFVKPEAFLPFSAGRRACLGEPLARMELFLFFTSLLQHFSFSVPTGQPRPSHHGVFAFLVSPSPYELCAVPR

Liver microsome [27] = assay: Half life in human liver microsomes; assay type: ADME
Cytochrome P450 3A4 = Cytochrome P450 3A4 (Homo sapiens, UniProt P08684); assay: Inhibition of CYP3A4 in human liver microsomes at 1 uM; assay type: ADME
Cytochrome P450 3A4, sequence (P08684 whole entry): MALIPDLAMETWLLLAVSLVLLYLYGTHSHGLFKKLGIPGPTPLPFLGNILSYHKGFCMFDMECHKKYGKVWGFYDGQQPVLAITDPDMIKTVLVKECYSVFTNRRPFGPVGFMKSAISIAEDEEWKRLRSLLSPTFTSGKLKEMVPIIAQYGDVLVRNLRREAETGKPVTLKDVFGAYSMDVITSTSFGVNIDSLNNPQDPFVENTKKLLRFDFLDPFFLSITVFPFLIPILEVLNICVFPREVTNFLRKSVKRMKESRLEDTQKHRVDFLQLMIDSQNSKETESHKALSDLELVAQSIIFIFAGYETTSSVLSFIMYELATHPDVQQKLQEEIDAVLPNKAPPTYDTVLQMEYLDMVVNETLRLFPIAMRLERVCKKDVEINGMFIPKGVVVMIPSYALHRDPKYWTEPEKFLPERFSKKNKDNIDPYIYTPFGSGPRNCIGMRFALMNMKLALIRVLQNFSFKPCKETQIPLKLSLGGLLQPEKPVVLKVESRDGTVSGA

[28] = Ratio of Kd(app) for Trypanosoma cruzi CYP51 to EC50 for Trypanosoma cruzi amastigotes infected in mouse C2C12 cells
Summary of the method: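 Ratio of apparent KD to EC50. Apparent KD was approximated from UV–vis spectrophotometric titration of T. cruzi CYP51 in aqueous solution. […] Compounds were added 24 h postinfection at 10 μM down to 5 pM for 72 h at 37 °C, 5% CO2. Fixed cells were DAPI-stained and imaged, in triplicate.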

Cytochrome P450 2C9 = Cytochrome P450 2C9 (Homo sapiens, UniProt P11712); assay: Inhibition of CYP2C9 in human liver microsomes at 1 uM; assay type: ADME
Cytochrome P450 2C9, sequence (P11712 whole entry): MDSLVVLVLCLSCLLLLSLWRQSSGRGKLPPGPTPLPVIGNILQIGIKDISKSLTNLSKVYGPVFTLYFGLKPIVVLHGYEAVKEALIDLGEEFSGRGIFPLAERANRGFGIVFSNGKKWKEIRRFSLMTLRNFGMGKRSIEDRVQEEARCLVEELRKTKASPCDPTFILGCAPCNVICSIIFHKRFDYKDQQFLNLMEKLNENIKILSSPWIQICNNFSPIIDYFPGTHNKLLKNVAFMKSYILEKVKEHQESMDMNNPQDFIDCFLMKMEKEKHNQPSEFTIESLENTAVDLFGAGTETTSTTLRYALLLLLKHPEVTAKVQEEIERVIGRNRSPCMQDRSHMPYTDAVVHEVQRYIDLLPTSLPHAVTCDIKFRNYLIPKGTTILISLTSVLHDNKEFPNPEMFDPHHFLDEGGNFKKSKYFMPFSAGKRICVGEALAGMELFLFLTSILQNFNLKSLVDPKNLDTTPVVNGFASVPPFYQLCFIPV

Liver microsome [29] = assay: Half life in rat liver microsomes; assay type: ADME
Trypanosoma cruzi [30] = assay: Antitrypanosomal activity against Trypanosoma cruzi amastigotes infected in mouse C2C12 cells after 72 hrs by DAPI staining method; assay type: functional, organism-based; settings: C2C12, 72 h
Liver [31] = assay: Half life in mouse liver microsomes; assay type: ADME
Cytochrome P450 1A2 = target: T1, Cytochrome P450 1A2 (Homo sapiens, UniProt P05177); assay: Inhibition of CYP1A2 in human liver microsomes at 1 uM; assay type: ADME
T1 sequence (P05177 whole entry): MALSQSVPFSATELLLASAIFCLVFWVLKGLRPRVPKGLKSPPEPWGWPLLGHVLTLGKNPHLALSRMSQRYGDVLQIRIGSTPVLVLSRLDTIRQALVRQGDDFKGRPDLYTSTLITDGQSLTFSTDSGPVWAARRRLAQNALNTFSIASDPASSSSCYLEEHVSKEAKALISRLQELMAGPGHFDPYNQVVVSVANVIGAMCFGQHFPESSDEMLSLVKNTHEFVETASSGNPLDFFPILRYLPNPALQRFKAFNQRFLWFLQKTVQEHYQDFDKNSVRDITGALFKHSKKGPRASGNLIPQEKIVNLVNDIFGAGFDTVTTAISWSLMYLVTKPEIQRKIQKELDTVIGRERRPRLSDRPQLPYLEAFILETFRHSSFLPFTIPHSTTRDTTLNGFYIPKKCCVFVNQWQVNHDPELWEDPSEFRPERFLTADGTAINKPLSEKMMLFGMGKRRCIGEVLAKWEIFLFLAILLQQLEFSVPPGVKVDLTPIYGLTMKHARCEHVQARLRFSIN

Trypanosoma cruzi [32] = assay: Antitrypanosomal activity against Trypanosoma cruzi Y luc infected in mouse assessed as inhibition of parasitemia at 40 mg/kg, ip bid in 60% DMSO administered for 4 consecutive days starting on day 3 of infection measured on day 7 post infection relative to vehicle-treated control
Trypanosoma cruzi [33] = assay: Antitrypanosomal activity against Trypanosoma cruzi Y luc infected in mouse assessed as inhibition of parasitemia at 25 mg/kg, po bid in 20% Kolliphor administered for 4 consecutive days starting on day 3 of infection measured on day 7 post infection relative to vehicle-treated control; assay type: functional; summary of the method: as §3
[34] = target: Sterol 14-alpha demethylase (Trypanosoma cruzi (strain CL Brener), UniProt Q7Z1V1); assay: Binding affinity to Trypanosoma cruzi CYP51 by UV-vis titration method; settings: read-out: Kd(app)
Sterol 14-alpha demethylase, sequence (Q7Z1V1 whole entry): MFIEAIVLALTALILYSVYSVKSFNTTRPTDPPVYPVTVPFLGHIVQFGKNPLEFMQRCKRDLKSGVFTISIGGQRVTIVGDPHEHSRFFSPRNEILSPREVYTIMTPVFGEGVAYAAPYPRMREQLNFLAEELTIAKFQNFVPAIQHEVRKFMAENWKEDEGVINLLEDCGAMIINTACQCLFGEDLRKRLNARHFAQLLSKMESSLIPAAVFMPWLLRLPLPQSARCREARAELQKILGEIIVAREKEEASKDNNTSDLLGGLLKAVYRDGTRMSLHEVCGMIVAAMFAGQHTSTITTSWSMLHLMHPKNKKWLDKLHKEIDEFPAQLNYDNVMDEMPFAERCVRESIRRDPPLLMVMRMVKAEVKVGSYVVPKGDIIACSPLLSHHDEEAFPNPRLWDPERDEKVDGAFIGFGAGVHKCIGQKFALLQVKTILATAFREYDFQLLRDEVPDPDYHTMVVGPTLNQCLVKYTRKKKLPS

Compound O=C(N[C@H](Cc1c[nH]c2ccccc12)C(=O)Nc1ccncc1)c1ccc(N2CCN(c3ccc(F)c(F)c3)CC2)cc1F has an AUC(0-t) [1] of 17.7 µM·h, a Tmax [2] of 2.67 h and a half-life [3] of 4.55 h. The Drug uptake (Brain [4]) was “Active”, the AUC(0-t) [5] was 2.37 µM·h and the Tmax [6] was 4 h. For the same compound, the Drug uptake (Intestine [7]) was “Active”, the inhibition in vivo at 50 mg/kg (Trypanosoma cruzi [8]) was 98.6% and the Drug uptake (Brain [9]) was “Active”. For the same compound, the Drug uptake [10] was “Active”, the EC50 (Hepatocyte) was greater than 90 µM and the Cmax [11] was 2080 nM. The Drug uptake (Intestine [12]) was “Active”, the Drug uptake (Heart [13]) was “Active” and the Drug uptake (Lung [14]) was “Active”. For the same compound, the Drug uptake (Brain [15]) was “Active”, the Drug uptake (Lung [16]) was “Active” and the EC50 (Cardiomyocyte) was greater than 90 µM. The Activity (C2C12) was “Non-toxic”, the CL/F [17] was 83.5 mL/min/kg and the Drug uptake (Liver [18]) was “Active”. For the same compound, the half-life [19] was 1.45 h, the Drug uptake (Liver [20]) was “Active” and the Drug uptake [21] was “Active”. For the same compound, the Drug uptake (Heart [22]) was “Active”, the Drug uptake [23] was “Active” and the CL/F [24] was 562 mL/min/kg. The Cmax [25] was 640 nM and the Drug uptake [26] was “Active”.
In the case of O=C(N[C@H](Cc1c[nH]c2ccccc12)C(=O)Nc1ccncc1)c1ccc(N2CCN(c3cccc(F)c3)CC2)cc1F, the “inhibition (INH)” value (Cytochrome P450 2D6) is reported as 52%, the t1/2 (Liver microsome [27]) is reported as 6 min and the “inhibition (INH)” value (Cytochrome P450 3A4) is reported as 84%. The Ratio [28] was 10, the “inhibition (INH)” value (Cytochrome P450 2C9) was 95% and the Drug uptake (Intestine [7]) was “Active”. The Drug uptake [10] was “Active”, the t1/2 (Liver microsome [29]) was 0.3 h and the Drug uptake (Intestine [12]) was “Active”. For the same compound, the Drug uptake (Heart [13]) was “Active”, the Drug uptake (Lung [14]) was “Active” and the Drug uptake (Lung [16]) was “Active”. For the same compound, the EC50 (Trypanosoma cruzi [30]) was 0.059 µM, the Activity (C2C12) was “Non-toxic” and the t1/2 (Liver [31]) was 0.333 h. The “inhibition (INH)” value (Cytochrome P450 1A2) was 5%, the inhibition in vivo at 40 mg/kg (Trypanosoma cruzi [32]) was 97.9% and the Drug uptake (Liver [18]) was “Active”. The Drug uptake (Liver [20]) was “Active”, the Drug uptake [21] was “Active” and the Drug uptake (Heart [22]) was “Active”. For the same compound, the inhibition in vivo at 25 mg/kg (Trypanosoma cruzi [33]) was 47.7%, the Drug uptake [23] was “Active” and the Kd [34] was 0.29 µM. The Drug uptake [26] was “Active”.
